Ten molecules from ChEMBL document CHEMBL1142533, “Structure-based virtual screening and biological evaluation of Mycobacterium tuberculosis adenosine 5'-phosphosulfate reductase inhibitors” (J Med Chem, 2008) can be followed below.

The structures appear in SMILES notation. pKd: −log10 of the molar value.

The nature of experiment [1]: Binding affinity to Mycobacterium tuberculosis APS reductase. Summed up: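 Timed aliquots quenched in 2% charcoal/20 mM Na2SO3, radiolabeled sulfite in supernatant counted. kobs from single-exponential fit; Ki (=Kd) from kobs dependence on inhibitor concentration.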
Experiment [2] deals with Mycobacterium tuberculosis. The experiment in a line: Inhibition of Mycobacterium tuberculosis APS reductase assessed as [35S]sulphite release at 100 uM.
Experiment [3] addresses T1, Receptor-type tyrosine-protein phosphatase C (Homo sapiens) (UniProt P08575).
T1 sequence (whole entry): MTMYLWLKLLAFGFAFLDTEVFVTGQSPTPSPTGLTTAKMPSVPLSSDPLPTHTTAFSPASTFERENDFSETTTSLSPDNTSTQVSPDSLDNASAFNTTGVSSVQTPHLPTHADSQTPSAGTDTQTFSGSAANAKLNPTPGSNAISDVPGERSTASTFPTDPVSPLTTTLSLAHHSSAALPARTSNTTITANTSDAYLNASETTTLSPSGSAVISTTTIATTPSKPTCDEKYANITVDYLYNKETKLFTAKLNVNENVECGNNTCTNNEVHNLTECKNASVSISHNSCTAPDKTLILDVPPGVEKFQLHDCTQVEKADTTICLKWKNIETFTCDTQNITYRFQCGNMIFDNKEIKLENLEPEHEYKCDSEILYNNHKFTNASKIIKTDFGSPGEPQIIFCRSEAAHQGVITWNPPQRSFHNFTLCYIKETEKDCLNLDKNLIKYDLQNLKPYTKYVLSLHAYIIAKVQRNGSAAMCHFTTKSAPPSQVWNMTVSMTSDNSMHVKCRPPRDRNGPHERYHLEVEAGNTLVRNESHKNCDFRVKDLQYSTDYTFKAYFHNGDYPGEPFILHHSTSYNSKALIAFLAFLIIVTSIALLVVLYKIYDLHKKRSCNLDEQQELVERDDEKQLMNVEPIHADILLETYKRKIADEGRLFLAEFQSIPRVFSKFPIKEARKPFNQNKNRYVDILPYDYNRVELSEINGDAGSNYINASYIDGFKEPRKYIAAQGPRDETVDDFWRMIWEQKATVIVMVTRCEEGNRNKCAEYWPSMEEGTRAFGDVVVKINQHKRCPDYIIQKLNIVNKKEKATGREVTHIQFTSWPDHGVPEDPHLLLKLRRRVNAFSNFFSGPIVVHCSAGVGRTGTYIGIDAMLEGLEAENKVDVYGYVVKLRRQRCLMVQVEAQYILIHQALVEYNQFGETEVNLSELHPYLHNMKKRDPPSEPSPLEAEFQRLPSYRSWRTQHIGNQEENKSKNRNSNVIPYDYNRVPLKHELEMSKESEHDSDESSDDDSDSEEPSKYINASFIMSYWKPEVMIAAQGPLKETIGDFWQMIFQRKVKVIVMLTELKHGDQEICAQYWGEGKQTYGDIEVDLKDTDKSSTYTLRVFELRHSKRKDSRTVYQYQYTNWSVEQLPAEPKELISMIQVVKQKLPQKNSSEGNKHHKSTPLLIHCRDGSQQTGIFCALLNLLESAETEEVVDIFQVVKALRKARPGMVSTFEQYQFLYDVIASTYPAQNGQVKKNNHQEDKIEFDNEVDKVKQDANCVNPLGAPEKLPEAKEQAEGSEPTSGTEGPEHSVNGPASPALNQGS

By pKd is commonly meant the Kd on a negative log10 scale, so that one unit is a factor of ten. Read a low pKd as a large Kd. A word on the inhibition: it is the drop in the measured response relative to a control, in per cent. In experiment [1], `O=C1c2ccccc2-c2cc([N+](=O)[O-])c([N+](=O)[O-])cc21` showed a negative logarithm of the Kd (pKd) of 4.43. For the same molecule, the inhibition in experiment [2] was over 50%.
In experiment [1], `Nc1nc(Sc2ccc([N+](=O)[O-])c3nonc23)c2nc[nH]c2n1` had a pKd of 4.82. The inhibition in experiment [2] is over 90%.
Take `CC(=O)Nc1cc2c(cc1[N+](=O)[O-])-c1ccccc1C2=O`: the negative-log Kd (pKd) in experiment [1] was 4.50.
On the same count and under the same terms, then `O=C1c2ccccc2-c2c1cc([N+](=O)[O-])cc2[N+](=O)[O-]`, with 4.32; and `O=C(O)C[S+]([O-])c1ccc2c3c(cccc13)C(=O)c1ccccc1-2` (centres undefined), with 3.74; and `O=C1c2cc(F)ccc2-c2cc(F)c([N+](=O)[O-])cc21`, with 4.35.
Turning to `O=C(O)CCc1nnc2c3ccccc3c3ccccc3c2n1`, the pKd in experiment [1] was 4.33. For the same molecule, the inhibition in experiment [2] was over 50%.
Take `CC(=O)[C@H]1CC[C@H]2C34C=C[C@]5(C[C@@H](O)CC[C@]5(C)C3=CC[C@]12C)[C@H](C(=O)O)[C@@H]4C(=O)O`: in experiment [1], the negative-log Kd (pKd) was 3.90.
On the same count and under the same terms, to `O=[N+]([O-])c1ccc(Sc2cccc[n+]2[O-])c2nonc12` belongs 4.71.
`O=C1C(=O)c2cc([N+](=O)[O-])ccc2-c2ccccc21` yielded a Kinact in experiment [3] of 4300 M⁻¹ s⁻¹. In experiment [1], this molecule gave a pKd of 5.17.
